In ChEMBL document CHEMBL4513216, “Probing the Open Global Health Chemical Diversity Library for Multistage-Active Starting Points for Next-Generation Antimalarials” (ACS Infect Dis, 2020):

Assay: Toxicity liver stage against HepG2, at 10uM
Type: cell-based
Parameters: test concentration 10 uM, cell line HepG2-A16-CD81EGFP
Conditions: human, HepG2-A16-CD81EGFP cells; read-out: INHIBITION
Outline: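 Uninfected HepG2-A16-CD81EGFP cells, 3 × 10^3 per well, 1536-well, plated on prespotted compound at 10 μM final, parasite-free screening media added to match infected plates; puromycin 10 μM positive, DMSO 0.5% negative; run in parallel with 48 h PbLuc assay at 37 °C, 5% CO2; viability by CellTiter-Glo luminescence, normalized to controls.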

SMILES | cytotoxicity at 10 µM [%]
Fc1ccc(C2CCCN2Cc2nc(Cc3ccccc3F)no2)cc1 (stereo unspecified) | -18.2
CN(C)Cc1cc(CC2(NCc3ccccc3Cl)COC2)no1 | 4.14
CS(=O)(=O)NC[C@H]1Cn2c(-c3ccccc3)cnc2CO1 | -2.96
CN(CCC#N)C(=O)C(C)(C)Oc1ccc(C(N)=O)cc1 | 0.676
COc1ccc2c3c1CN(C(=O)N(C)C)CC3=CC(C)(C)CO2 | 5.21
COCCN(Cc1ccoc1)S(=O)(=O)c1ccc(OC)c(Cl)c1 | 6.27
Cn1cnc(S(=O)(=O)NCC(O)c2ccc3c(c2)CCO3)c1 (stereo unspecified) | -6.28
Cn1cnc(S(=O)(=O)NCCC(O)c2ccc3c(c2)OCO3)c1 (stereo unspecified) | -8.71
N#Cc1ccccc1Cn1cncn1 | 13.1
Cc1ccc(C(=O)N2C[C@H](OCc3cccnc3)[C@H]3COC[C@H]32)cn1 | -1.52
O=C1CC(c2cccs2)c2sc(C(=O)O)c(-c3ccccc3)c2N1 (stereo unspecified) | -1.66
Cn1cc(I)c(C(=O)NC2CCCCC2)n1 | 18.1
O=C(c1ccc(F)c(F)c1)N1CCCSCC1CN1CCCC1 (stereo unspecified) | -0.524
CC1CCc2nc(O)c(C(=O)NCCN(C)C)cc2C1 (stereo unspecified) | -13.8
CCOCCCNc1cc(C)nn2cnnc12 | 2.21
CCn1ncc(CNc2[nH]cnc3nncc2-3)c1C | 2.76
FC(F)(F)c1cc(-c2cccs2)nc(N2CCN3CCCC3C2)n1 (stereo unspecified) | 10.7
CC(C)(C(=O)N[C@@H]1CCC[C@@H](O)[C@@H]1O)c1cccc(F)c1 | 4.79
CNC(=O)c1cn[nH]c1C1CCN(Cc2cn(C)nc2C)C1 (stereo unspecified) | -24.3
CO[C@H]1CN(Cc2ccc(F)cc2)CC[C@@]12CCCO2 | -24.5
Cn1nccc1CCC(=O)N1CCCC(c2cnccn2)C1 (stereo unspecified) | -22.7
O=S(=O)(c1ccc(F)c(F)c1)N1CCCC(c2nccs2)C1 (stereo unspecified) | -0.523
Cc1ccc(S(=O)(=O)N2C[C@H]3C[C@H](NC(=O)c4cscn4)[C@H]3C2)cc1 | 12

SMILES | cytotoxicity at 10 µM [%]
Cn1nccc1C(=O)N1C[C@@H]2CC[C@H](Oc3cccc(F)c3)[C@@H]2C1 | -13.8
CC(=O)N1CCCC(c2ccc(C(=O)NC3CCCC3)cn2)C1 (stereo unspecified) | 0.692
O=C(CC1CCCCC1)NC1CCCc2nc(N3CCOCC3)ncc21 (stereo unspecified) | -5.24
Cc1cnn(CC(C)NCc2cc(C#N)ccc2F)c1 (stereo unspecified) | 0.224
CC(C)CC(C)(CNC(=O)c1cnccn1)NC(=O)c1cnccn1 (stereo unspecified) | -2.71
CCN(Cc1cc(=O)n2cc(Br)ccc2n1)C1CC1 | 7.95
CN(CCc1cccs1)C(=O)Nc1ccc2c(c1)C(=O)N(C)CC2 | -5.44
COCCN(Cc1ccc(C)o1)C(=O)Nc1nnc2ccccn12 | -1.59
COc1cccc(CNC2CCCOc3cc(C)ccc32)n1 (stereo unspecified) | 8.53
COc1ccc(CCNC(=O)C2CCCOC2)c(Cl)c1 (stereo unspecified) | 0.0357
Cn1c(Cl)cnc1CN1CCCC1c1ccc2c(c1)OCCO2 (stereo unspecified) | -1.29
COCCn1cc(C(=O)N2CCCC2c2cccs2)c2ccccc21 (stereo unspecified) | 23.7
CCc1noc(CS(=O)(=O)Cc2nc(Cc3ccccc3)no2)n1 | 5.45
CN(Cc1ccccc1)C(=O)CN1CCCCC1Cn1cncn1 (stereo unspecified) | 10.4
Cc1nc(C)n(CC2CCCN2CC(=O)Nc2ccncc2)n1 (stereo unspecified) | -1.73
CN(Cc1ccccc1)CC(C)(C)NC(=O)c1cnns1 | -3.67
C=C(C)CN(CC)Cc1nc(C2CC2)no1 | -7.51
NC(=O)C1CCN(CC(=O)N2CCCC2c2ccsc2)CC1 (stereo unspecified) | -11.4
Cc1nc(CNC(=O)NC2CCN(c3ncccc3Cl)C2)no1 (stereo unspecified) | 11.9
Cn1ncnc1CNC1CCCc2cc(F)ccc21 (stereo unspecified) | -5.62
CC(NCc1ccc(F)cc1)c1ccc(S(C)(=O)=O)cc1 (stereo unspecified) | 12.6
CN(Cc1cc(F)ccc1F)CC(C)(CO)CO | -5.38
CCCN(CCc1cccc(F)c1)c1ccc2nnnn2n1 | 1.44

SMILES | cytotoxicity at 10 µM [%]
COc1ccc(C(C)(C)C(=O)NCc2n[nH]c(=O)[nH]2)cc1 | 1.07
COCCn1ccc(NC(=O)Nc2cccnc2)n1 | -12.3
Cc1noc(C)c1CN1CCC2(CC1)NC(=O)CC2c1ccncc1 (stereo unspecified) | 0.635
Cc1cnc(N2CCn3cc(CNC(=O)CC4CC4)nc3C2)nc1 | 12.3
COCCC(=O)N1CC[C@@H](N(C)C)[C@@H]1Cc1ccccc1 | -5.05
Cc1ccccc1[C@@H]1CN(Cc2nc3ncccn3n2)C[C@H]1C(=O)O | -6.55
Cc1cc(-c2cc(S(=O)(=O)N3C[C@H](C4CC4)[C@@H](N)C3)c(C)s2)[nH]n1 | 2.47
Cc1cc(C)nc(N2CCC(C(=O)O)(n3ccc(C(C)(C)C)n3)CC2)n1 | -5.6
FC(F)(F)CCc1ccnc(N2CCN(Cc3ccccn3)CC2)n1 | -27
CN1CCC(c2nnc(CN3CCCCC3)n2C)CC1 | 16.4
COCC(=O)N1CCN(S(=O)(=O)c2ccccc2)[C@H]2CS(=O)(=O)C[C@H]21 | 4.84
CCN(CCO)Cc1cn(-c2cccc(F)c2)nc1-c1ccc(C)o1 | 8.32
N#Cc1cccc(CN2C(=O)C3(CCNCC3)Nc3ccccc32)c1 | 0.529
COc1cccn(CC(=O)N(C)CCCOc2c(C)cccc2C)c1=O | 5.27
CCC(CO)N(Cc1ccco1)Cc1c(C)nn(C)c1Cl (stereo unspecified) | 7.4
Cc1nc(C)c(C)c(N2CCC(O)(c3ccc(F)cc3)CC2)n1 | -6.08
Cc1nn(C)c(Oc2ccc(Cl)cc2)c1CN1CC[C@H](CO)[C@@H](O)C1 | -10.5
OC1(CN2CCCC2)CCCN(Cc2c[nH]c(CC3CCCC3)n2)C1 (stereo unspecified) | -9.09
Cc1nccn1-c1ccc(N2CCC(NC(C)C(C)C)CC2)cc1 (stereo unspecified) | -7.33
CCN(Cc1cc(Cl)c(O)c(OC)c1)Cc1nc(COC)no1 | 1.29
O=C(C1CCCCO1)N1CCc2ncnc(NCCO)c2CC1 (stereo unspecified) | 7.94
Cc1nnc(N2CC[C@@]3(O)CCNC[C@H]3C2)c2ccccc12 | 2.61
CC(C)n1cnnc1CN(C)C(=O)Cn1ccc2ccccc2c1=O | 3.1

SMILES | cytotoxicity at 10 µM [%]
COCCNc1cc(-c2ccccc2CCN)c2cc[nH]c2n1 | 2.13
COCCNC(=O)c1cc(COc2cncc(Cl)c2)on1 | 0.141
CCc1[nH]c2c(CNC(=O)C3CNC(=O)C3)cc(C)cc2c1C (stereo unspecified) | 2.75
CN1CCN(C(=O)N2CCCC(c3nccn3CC3CCC3)C2)CC1 (stereo unspecified) | 6.64
COCC[C@]1(O)CCN(CC(=O)NCc2ccccn2)C[C@H]1C | 7.8
COCCN(C)Cc1cc(Cl)ccc1OCC(O)CN1CCCCCC1 (stereo unspecified) | 1.76
OCc1ccc(CN2CCC(n3cc(-c4ccsc4)nn3)CC2)o1 | 6.77
Cc1nc2sccn2c1C(=O)N1CCn2nc(C(=O)NC3CC3)cc2C1 | 9.63
COc1ccccc1OC1(C(=O)O)CCN(c2cc(C)nc(C)c2)CC1 | 2.65
O=C(NC(CO)CO)c1coc(COc2cccc(F)c2)n1 | 12.5
COc1ccc(C(=O)C2CCCN(CCCn3cccn3)C2)c(OC)c1 (stereo unspecified) | -12.2
CC(C)c1nc2c(n1C)CCN(Cc1nc(-c3ccoc3)no1)C2 | -2.06
Cc1ccc(C(=O)NS(=O)(=O)c2cc(Br)ccc2C)c(=O)[nH]1 | -2.27
Cc1oc(C)c(C(=O)NCc2ccccc2CN(C)C)c1C | -16.9
Nc1nccnc1C(=O)NCCCNc1ccc(C(F)(F)F)cn1 | -8.16
CC(Cn1cccn1)NCc1ccc(Cl)s1 (stereo unspecified) | -8.12
CCc1noc(CN2CCN(C(=O)COC)CC2)n1 | -8.09
CCOCc1ccc(CNC(=O)N2CCC(C(N)=O)C2)cc1 (stereo unspecified) | -11.4
Cc1ccccc1C(=O)NCCCN1CCc2ccccc2C1 | -16.5
Cc1cnn(CC2CCCN2Cc2noc(C(C)C)n2)c1 (stereo unspecified) | -1.67
CC(NCc1cc(F)ccc1F)c1ccc(OCC(=O)NC2CC2)cc1 (stereo unspecified) | -13.2
CC(=O)N1CCCN(C(=O)NCc2ccc(Cl)s2)CC1 | -4.02
Cn1ccc(C(=O)N2CCN(CC(O)C(C)(C)C)CC2)cc1=O (stereo unspecified) | 2.76

SMILES | cytotoxicity at 10 µM [%]
CCn1nc2c(cc1=O)CN(Cc1nnc(C3CC3)o1)CC2 | -16.2
Cn1nc2c(cc1=O)CN(Cc1nc(C3CC3)no1)CC2 | -10.8
CC(C)C(Sc1nnnn1C1CC1)C(=O)NCc1cccnc1 (stereo unspecified) | -0.267
CC1CN(CC(=O)Nc2nncs2)CCN1Cc1nccn1C (stereo unspecified) | -11.2
COCCN1CCN(CCCS(C)(=O)=O)CC1C (stereo unspecified) | -5.5
CC(=O)N(Cc1noc(C2CC2)n1)C1CCN(Cc2cccnc2)C1 (stereo unspecified) | -3.36
c1cc(-c2noc(CN3CCn4c(nnc4C4CC4)C3)n2)co1 | -0.986
Cn1cnnc1CNC(=O)Nc1cc(C(F)(F)F)c[nH]c1=O | -3.2
CC(C)c1nnc2n1CCN(C(=O)CN1CCc3sccc3C1)C2 | -4.97
Cc1nc(C)n(CC2CCCN2CCCOc2ccc(F)cc2)n1 (stereo unspecified) | -6.72
Cc1nn(C)c(C)c1C1CCCN1CC(=O)NC(C1CC1)C1CC1 (stereo unspecified) | -5.38
Cc1n[nH]c(=O)c2c(NC(=O)CN3CCC(O)CC3)oc(C)c12 | 1.17
Cc1cnc(-c2nc(C3CCCN(Cc4ccccc4C)C3)no2)cn1 (stereo unspecified) | -2.33
CNC(=O)[C@@H](CC(C)C)N1CCC[C@H]1C(=O)N(C)Cc1ccccc1 | 6.14
O=C(c1ccco1)N1C[C@H]2CCCN(CC3CC3)[C@H]2C1 | 2.36
CN1CCO[C@@H]2CN(S(=O)(=O)c3ccccc3)C[C@@H]2C1 | 0.93
CN(C)C(=O)c1n[nH]c2c1CN(CC1CCCCC1)C2 | 2.86
c1nc(N2CCc3nc[nH]c3C2)c2cc[nH]c2n1 | -5.71
CC1(C)[C@@H]2CC=C(CN3CCCn4nc(CNS(C)(=O)=O)cc4C3)[C@H]1C2 | -46
